Results on six substances are retold here after publication PMC3887510 (Journal of the American Chemical Society, 2013).

For experiment [1], the target named is T1, AgrC-III (Staphylococcus aureus, UniProt O33590). Description: AgrC-III antagonism assay. Type of experiment: cell-based. To be noted: ratio of IC50 values vs AIP-III D4A.
The target in experiment [2] is T1, AgrC-III. The following applies: read-out: AgrC-III antagonism IC50 value (CI); S. aureus AH1747 group-III P3-gfp reporter; CI = 95% confidence interval; cited from earlier work.
Experiment [3] has as its system chimeric AgrC-III-IV receptor. Nature of the experiment: AgrC-III agonism assay. Type of experiment: cell-based, Staphylococcus aureus. The following applies: S. aureus RN9532 reporter strain. Summed up: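 Uses an agr-null group-I strain carrying a P3-blaZ reporter plasmid. The chimeric receptor joins the group-III AgrC N-terminal sensor domain to the group-IV AgrC C-terminal histidine kinase domain, followed by the agrA coding sequence. Test peptides were serially diluted from stock to give dose-response data. β-lactamase activity was the read-out (modified literature assay), and EC50 was calculated from the curves.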

For experiment [4], the target named is T1, AgrC-III. The following applies: cited from earlier work.
Experiment [5] concerns constitutively active AgrC-I receptor mutant. The following applies: cited from earlier work.

“Also recorded” adds a separate entry of the source.

Broadly, the IC50 is the concentration that inhibits the measured activity by half.

With Y-S-T-(C-D-F-I-M) [AIP-I], the “fold weaker / reduced AgrC-III inhibitory activity relative to AIP-III D4A” value on AgrC-III [1] amounted to 10 fold. Moreover, the IC50 at AgrC-III [2] is 0.522 nM. Also, in experiment [3], the “AgrC-III agonistic activity in words” value is given as “inactivity”. Further, the “fold less active as AgrC-III inhibitor relative to AIP-I D5A” value at AgrC-III [4] is listed as 10 fold.

On to I-N-(C-A-F-L-L) [AIP-III D4A], for which the IC50 at AgrC-III [2] was 0.0506 nM.

Turning to Y-S-T-(C-Y-F-I-M) [AIP-IV], the IC50 at AgrC-III [2] was 0.46 nM. Besides, in experiment [3], the “AgrC-III agonistic activity in words” value is given as “inactivity”. Moreover, the “mode of action on constitutively active AgrC-I receptor mutant” value (shortened to “mode of action”) in experiment [5] was “neutral antagonists”.

With I-N-(C-D-F-L-dL) [AIP-III D-L7], the “AgrC-III agonistic activity in words” value in experiment [3] is “agonistic activity; also recorded: able to activate AgrC-III (with analogous activity as AIP-III”. Further, the “AgrC-III agonism EC50 value relative to AIP-III” value in experiment [3] (Figure S-2) is recorded as “comparable to AIP-III”.

As to I-N-(C-D-F-L-L) [AIP-III], in experiment [5], the “mode of action” value was “neutral antagonists”.

Regarding G-V-N-A-(C-S-S-L-F) [AIP-II], the IC50 on AgrC-III [2] is 0.532 nM. In experiment [3], the “AgrC-III agonistic activity in words” value was “inactivity”. In addition, the “mode of action” value in experiment [5] is “inverse agonist”.
